Measurements: ChEMBL document CHEMBL4480369, “Discovery of 3-hydroxy-3-pyrrolin-2-one-based mPGES-1 inhibitors using a multi-step virtual screening protocol” (Medchemcomm, 2018)

Legend:
[1] = target: T1, Prostaglandin E synthase (Homo sapiens) (UniProt O14684); assay: Inhibition of mPGES1 in IL1beta-stimulated human A549 cell microsomes assessed as residual activity at 10 uM using PGH2 as substrate preincubated for 15 mins followed by substrate addition and measured after 1 min by RP-HPLC analysis relative to control
T1 sequence (whole entry): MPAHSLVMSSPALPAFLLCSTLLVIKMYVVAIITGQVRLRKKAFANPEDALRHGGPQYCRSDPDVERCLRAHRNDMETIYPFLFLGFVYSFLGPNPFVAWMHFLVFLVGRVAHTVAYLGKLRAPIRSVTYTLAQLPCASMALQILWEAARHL
How it was run: (§1)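 mPGES-1 source was microsomes from A549 cells treated 48 h with IL-1β (1 ng ml–1), obtained by sonication and differential centrifugation (10 000×g, then 174 000×g, 4 °C). Microsomes diluted in 0.1 M potassium phosphate pH 7.4 with 2.5 mM glutathione. Compound or DMSO vehicle added for 15 min at 4 °C; 20 μM PGH2 then reacted 1 min at 4 °C. Stopped with FeCl2/citric acid containing 11β-PGE2; PGE2 measured by SPE and RP-HPLC.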

[2] = target: T2, Polyunsaturated fatty acid 5-lipoxygenase (Homo sapiens) (UniProt P09917); assay: Inhibition of 5-LO in human neutrophils assessed as residual activity at 10 uM using arachidonic acid as substrate preincubated for 10 mins followed by substrate addition and measured after 10 mins by RP-HPLC analysis
T2 sequence (whole entry): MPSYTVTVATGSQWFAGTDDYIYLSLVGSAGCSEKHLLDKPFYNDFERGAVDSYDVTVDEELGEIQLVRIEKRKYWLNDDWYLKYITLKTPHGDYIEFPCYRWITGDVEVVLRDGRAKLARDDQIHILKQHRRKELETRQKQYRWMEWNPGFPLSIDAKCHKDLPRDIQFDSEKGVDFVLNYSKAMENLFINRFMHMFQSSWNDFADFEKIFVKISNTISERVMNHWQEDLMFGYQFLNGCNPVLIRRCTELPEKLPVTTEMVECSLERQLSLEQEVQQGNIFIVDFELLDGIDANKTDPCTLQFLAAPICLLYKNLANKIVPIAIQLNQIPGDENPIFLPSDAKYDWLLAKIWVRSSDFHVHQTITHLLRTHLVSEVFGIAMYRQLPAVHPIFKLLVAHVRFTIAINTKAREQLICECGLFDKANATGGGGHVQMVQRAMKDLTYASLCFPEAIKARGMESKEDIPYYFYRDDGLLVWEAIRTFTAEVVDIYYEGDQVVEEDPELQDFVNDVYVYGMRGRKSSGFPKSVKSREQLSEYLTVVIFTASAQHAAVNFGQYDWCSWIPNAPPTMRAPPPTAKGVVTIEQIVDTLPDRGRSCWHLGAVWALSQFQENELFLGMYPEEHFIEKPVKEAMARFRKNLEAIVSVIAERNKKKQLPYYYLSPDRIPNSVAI
How it was run: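 Freshly isolated human peripheral-blood neutrophils at 5 × 10^6 cells per ml in PBS pH 7.4 with 1 mM CaCl2 and 1 mg mL–1 glucose. Cells pre-treated 10 min with compound in DMSO (final 0.1%). Stimulated with 2.5 μM Ca2+ ionophore A23187 plus 20 μM arachidonic acid for 10 min at 37 °C, then stopped on ice with methanol. After C18 solid-phase extraction, LTB4 all-trans isomers and 5-H(P)ETE quantified by RP-HPLC against PGB1 internal standard.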

Prostaglandin E synthase = target: T3, Prostaglandin E synthase (Homo sapiens, UniProt O14684); assay: Inhibition of mPGES1 in IL1beta-stimulated human A549 cell microsomes using PGH2 as substrate preincubated for 15 mins followed by substrate addition and measured after 1 min by RP-HPLC analysis; how it was run: as §1
T3 sequence (O14684 whole entry): T1 sequence (whole entry)

| SMILES | Activity [1] | Activity [2] | IC50 (Prostaglandin E synthase) |
| --- | --- | --- | --- |
| CC(=O)N[C@H]1[C@H](Oc2ccc(Nc3nc(-c4ccc(Cl)cc4)nc4ccccc34)cc2)O[C@H](CO)[C@@H](O)[C@H]1O | 80.1% | – | – |
| CCOc1ccc(N2CC(c3nc4ccccc4n3CCOc3ccc(Cl)cc3)CC2=O)cc1 (configuration not stated) | 65.3% | – | – |
| CCOc1ccc(C2C(C(=O)c3cc4ccccc4o3)=C(O)C(=O)N2c2nnc(SCc3ccc(Cl)cc3)s2)cc1OC (configuration not stated) | 30.5% | 92.5% | 3700 nM |
| COc1ccc(C(=O)N/C(=C\c2ccc(-c3cccc(C(F)(F)F)c3)o2)C(=O)NC(C)(C)C)cc1 | 88.6% | – | – |
| COc1ccc(C(=O)N/C(=C\c2ccc(-c3ccccc3Cl)o2)C(=O)NCCCO)cc1 | 72.1% | – | – |
| O=C(C1=C(O)C(=O)N(c2ncc(S(=O)(=O)c3ccc([N+](=O)[O-])cc3)s2)C1c1cccc(Cl)c1)c1ccc(Cl)cc1 (configuration not stated) | 25% | 56.6% | 1900 nM |
| CCOC(=O)C1CCCN(c2nc3c(C)cccn3c(=O)c2/C=C(\C#N)C(=O)NCc2ccccc2)C1 (configuration not stated) | 86.8% | – | – |
| Cc1sc2ncn(CC(=O)Nc3ccc(Oc4ccccc4)cc3)c(=O)c2c1-c1ccccc1 | 82.6% | – | – |
